Data on six molecules can be found in ChEMBL document CHEMBL1141285, “Antimicrobial compounds from the Australian desert plant Eremophila neglecta” (2007).

In brackets after ≈: the same amount, converted by molar mass. Activity calls are given as the source filed them. The calls are words filed in the database; no cut-off is given here.

The test system of experiment [1] is Staphylococcus aureus. The experiment is described as follows: Antimicrobial activity against Staphylococcus aureus ATCC 29213 by broth microdilution method. On the technique in general: Broth dilution looks for growth in wells or tubes with falling amounts of substance.
The subject of experiment [2] is Salmonella typhimurium. The experiment is described as follows: Antimicrobial activity against Salmonella Typhimurium ATCC 13311 at 621.5 uM by broth microdilution method. The format is functional, organism-based. To be noted: Salmonella enterica subsp. enterica serovar Typhimurium.
Experiment [3] deals with Staphylococcus aureus. The experiment is described as follows: Antimicrobial activity against Staphylococcus aureus ATCC 25923 by broth microdilution method. The format is functional. The method, boiled down:
(§1)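 Broth microdilution in cation-adjusted MH II broth with 2% DMSO in the 2-fold serial dilutions (final 1% v/v), done in duplicate. Bacteria grown on 5% sheep blood agar at 37 °C. Final inoculum 5 × 10^5 CFU/mL. Plates shaken 10 min, then incubated overnight at 37 °C. MIC is the lowest concentration with no growth in both duplicate wells.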

In experiment [4] the test system is Streptococcus pyogenes. The experiment is described as follows: Antimicrobial activity against Streptococcus pyogenes ATCC 10389 by broth microdilution method. The format is functional. The method, boiled down:
(§2)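 Broth microdilution in brain heart infusion broth with 2% DMSO in the 2-fold serial dilutions (final 1% v/v), done in duplicate. Final inoculum 5 × 10^5 CFU/mL. Plates shaken 10 min, then incubated overnight at 37 °C with 5% CO2. MIC is the lowest concentration with no growth in both duplicate wells.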

Experiment [5] deals with Pseudomonas aeruginosa. In words: Antimicrobial activity against Pseudomonas aeruginosa ATCC 27853 at 621.5 uM by broth microdilution method. The format is functional, organism-based.
Experiment [6] has as its system Staphylococcus aureus. The experiment is described as follows: Antimicrobial activity against Staphylococcus aureus ATCC 29213 by broth microdilution method. The format is functional. A digest of the protocol:
as §1

Experiment [7] has as its system Streptococcus pneumoniae. In words: Antimicrobial activity against Streptococcus pneumoniae ATCC 49619 by broth microdilution method. The format is functional. The method, boiled down:
as §2

Experiment [8] has as its system Escherichia coli. In words: Antimicrobial activity against Escherichia coli ATCC 25922 at 621.5 uM by broth microdilution method. The format is functional, organism-based.
Experiment [9] concerns Staphylococcus aureus. The experiment is described as follows: Antimicrobial activity against Staphylococcus aureus ATCC 29213 at 621.5 uM by broth microdilution method. The format is functional, organism-based.

What is called MIC is the least concentration at which growth counts as inhibited. Consider `CN[C@H](CC(C)C)C(=O)N[C@H]1C(=O)N[C@@H](CC(N)=O)C(=O)N[C@H]2C(=O)N[C@H]3C(=O)N[C@H](C(=O)N[C@H](C(=O)O)c4cc(O)cc(O)c4-c4cc3ccc4O)[C@H](O)c3ccc(c(Cl)c3)Oc3cc2cc(c3O[C@@H]2O[C@H](CO)[C@@H](O)[C@H](O)[C@H]2O[C@H]2C[C@](C)(N)[C@H](O)[C@H](C)O2)Oc2ccc(cc2Cl)[C@H]1O` [VANCOMYCIN], for which the minimum inhibitory concentration (MIC) in [1] came to 0.7 µM (≈ 1.01 µg/mL).

The MBC is the lowest tested concentration that kills the bacteria rather than only halting them. Take `CC(C)=CCC[C@H](C)[C@@H]1CC[C@@H](C)c2c(O)cc(CO)cc21`: the outcome in experiment [2], in [5] and in experiment [8] was inactive. Also, the minimal bactericidal concentration (MBC) came to 25.8 µM (≈ 7.8 µg/mL) in [3], 12.9 µM (≈ 3.9 µg/mL) in experiment [4], 25.8 µM (≈ 7.8 µg/mL) in experiment [6] and 12.9 µM (≈ 3.9 µg/mL) in experiment [7]. Further, the MIC in experiment [3] was 25.8 µM (≈ 7.8 µg/mL); in experiment [4], 12.9 µM (≈ 3.9 µg/mL); in experiment [6], 25.8 µM (≈ 7.8 µg/mL); in experiment [7], 12.9 µM (≈ 3.9 µg/mL).

As to `CC(C)=CCCC1=COC2=C(C)C(=O)C(=O)c3c(C)ccc1c32`, the result in [2], in experiment [5] and in [8] was inactive. In addition, the minimal bactericidal concentration (MBC) in [3] was 50.6 µM (≈ 15.6 µg/mL); in experiment [4], 203 µM (≈ 62.6 µg/mL); in experiment [6], 203 µM (≈ 62.6 µg/mL); in [7], 12.7 µM (≈ 3.92 µg/mL). For the same molecule, the MIC in experiment [3] was 25.3 µM (≈ 7.8 µg/mL); in experiment [4], 102 µM (≈ 31.3 µg/mL); in experiment [6], 25.3 µM (≈ 7.8 µg/mL); in [7] it was 6.5 µM (≈ 2 µg/mL).

For the molecule `CC(=O)OCc1cc(O)c2c(c1)[C@H]([C@@H](C)CCC=C(C)C)C[C@H](OC(C)=O)[C@H]2C`, the result in [9] was inactive.

The molecule GENTAMICIN yielded an MIC in [6] of 1 µM.

Turning to `CC(C)=CCC[C@H](C)[C@@H]1CC[C@@H](C)c2c(O)cc(C(=O)O)cc21`, the result in [2], in [5] and in experiment [8] was inactive. In addition, the MBC in experiment [3] worked out at 99 µM (≈ 31.3 µg/mL); in experiment [4] it was 99 µM (≈ 31.3 µg/mL); in [6], 49.3 µM (≈ 15.6 µg/mL); in experiment [7] it was 49.3 µM (≈ 15.6 µg/mL). Further, the minimum inhibitory concentration (MIC) is 49.3 µM (≈ 15.6 µg/mL) in [3], 24.7 µM (≈ 7.82 µg/mL) in experiment [4], 49.3 µM (≈ 15.6 µg/mL) in experiment [6] and 24.7 µM (≈ 7.82 µg/mL) in experiment [7].
